Some results are limits rather than exact numbers.

For one assay, the system named is MCF7. In words: In vitro antitumor activity against MCF-7 carcinoma cell line. Particulars: Homo sapiens. Format: functional, cell-based. The gist of the method:
(§1)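 MTT assay, 7-day format: 250–300 cells/well, adhered 24 h drug-free, then compound 1 pM–100 μM (n = 8), final DMSO <0.25%; RPMI 1640/10% FCS, 37 °C, 5% CO2. MTT added after exposure, 4 h, formazan dissolved in DMSO–glycine (4:1), absorbance 550 nm.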

In the next assay the test system is MDA-MB-468. In words: In vitro antitumor activity against MDA-468 carcinoma cell line. The class given is functional, cell-based. Particulars: Homo sapiens. The gist of the method: as §1
Assay [1] concerns NCI. In words: In vitro antitumor activity against carcinoma cell lines by 2-day assay. The class given is functional, Homo sapiens. The gist of the method: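 NCI panel sulforhodamine B assay: line-specific seeding, 24 h drug-free, then five 10-fold dilutions (top 10^-4 M) for 2 days; growth inhibition from protein-stain optical density change; mean log GI50 across panel.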

The next assay deals with Homo sapiens. Put plainly: In vitro concentration to reduce colony formation of human tumor xenografts to 30% of the control. The class given is functional. The gist of the method: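 Clonogenic colony-formation assay using cells from 22 human tumor xenografts, tested at 0.1, 1.0 and 10 μg/mL; colony inhibition expressed as T/C, with T/C < 30% scored active; IC70 concentration reported.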

Assay [2] relates to NCI. Put plainly: In vitro antitumor activity against carcinoma cell lines by 6-day assay. The class given is functional, Homo sapiens. The method, boiled down: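 NCI 60-cell-line panel, sulforhodamine B protein stain. Seeding density set per line's growth; 24 h drug-free incubation, then test agent at five 10-fold dilutions up to 10^-4 M for 6 days of exposure. Growth inhibition derived from change in protein-stain optical density; log GI50 reported.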

`c1ccc2sc(-c3ccc4[nH]ncc4c3)nc2c1`: the IC50 in the assay with MCF7 and with MDA-MB-468 was greater than 10 µM in each case.
In the case of `Cc1cc(-c2nc3ccccc3s2)ccc1N`, the IC50 with MCF7 and with MDA-MB-468 was less than 0.001 µM each time. The “Mean log GI50” value in the assay with NCI [1] is on record as -4.61 M; in the assay with NCI [2], -5.05 M. Moreover, the “Mean IC70” value in the assay on Homo sapiens was 6.9 mg/L.
Regarding `CC(=O)Nc1ccc(-c2nc3ccccc3s2)cc1`, the IC50 with MCF7 and with MDA-MB-468 was greater than 0.1 µM throughout. Further, the “Mean log GI50” value in the assay on NCI [1] is given as -4.4 M.
As to `O=C(CCl)Nc1ccc(-c2nc3ccccc3s2)cc1I`, the IC50 in the assay with MCF7 and in the assay on MDA-MB-468 was greater than 0.01 µM in each case.
As to `CC(=O)Nc1ccc(-c2nc3ccccc3s2)cc1C`, the IC50 with MCF7 and in the assay with MDA-MB-468 was greater than 10 µM each time. In addition, in the assay with NCI [1], the “Mean log GI50” value was -4.36 M.
Consider `Nc1ccc(-c2nc3ccccc3s2)cc1`, for which the IC50 with MCF7 and in the assay on MDA-MB-468 was greater than 0.01 µM throughout. The “Mean log GI50” value with NCI [1] is recorded as -4.76 M. For the same molecule, the “Mean IC70” value with Homo sapiens amounted to 10 mg/L.
For `CC(=O)Nc1ccc(-c2nc3ccccc3s2)cc1I`, the concentration for half-maximal inhibition (IC50) in the assay on MCF7 and in the assay on MDA-MB-468 was greater than 0.1 µM throughout. Besides, in the assay with NCI [1], the “Mean log GI50” value is -4.7 M.
As to `CC(=O)Nc1ccc(-c2nc3ccccc3s2)cc1Br`, the IC50 – broadly, the midpoint of a concentration-inhibition curve – with MCF7 is greater than 0.01 µM; with MDA-MB-468, greater than 0.1 µM. The “Mean log GI50” value in the assay on NCI [1] is -4.52 M.
`CC(=O)N(C(C)=O)c1ccc(-c2nc3ccccc3s2)cc1C`: the IC50 with MCF7 and with MDA-MB-468 was greater than 10 µM throughout.
Regarding `Nc1ccc(-c2nc3ccccc3o2)cc1`, the IC50 with MCF7 was greater than 0.1 µM; with MDA-MB-468, greater than 1 µM. For the same molecule, the “Mean log GI50” value in the assay on NCI [1] is on record as -4.26 M.
On to `CC(=O)N(C(C)=O)c1ccc(-c2nc3ccccc3s2)cc1`, for which the IC50 with MCF7 and with MDA-MB-468 was greater than 0.1 µM throughout.
Regarding `O=C(CCl)Nc1ccc(-c2nc3ccccc3o2)cc1`, the IC50 in the assay with MCF7 and in the assay with MDA-MB-468 was greater than 1 µM throughout.
With `Nc1ccc(-c2nc3ccccc3s2)cc1Cl`, the IC50 with MCF7 and in the assay with MDA-MB-468 was less than 0.001 µM throughout. The figures for the “Mean log GI50” value with NCI [1] and in the assay on NCI [2] were -4.75 M and -5.26 M, respectively.
In the case of `O=C(CCl)Nc1ccc(-c2nc3ccccc3s2)cc1`, the results for the IC50 with MCF7 and in the assay on MDA-MB-468 were greater than 0.01 µM and greater than 0.1 µM, respectively. In the assay on NCI [1], the “Mean log GI50” value was -5.7 M. In addition, the “Mean IC70” value in the assay on Homo sapiens was determined as 3.5 mg/L.
As for `Nc1ccc(-c2nc3ccccc3s2)cc1I`, the IC50 with MCF7 and in the assay with MDA-MB-468 was less than 0.001 µM throughout. The “Mean log GI50” value in the assay on NCI [1] is recorded as -4.75 M; in the assay on NCI [2], -5.12 M. The “Mean IC70” value in the assay with Homo sapiens came to 6.1 mg/L.
`CC(=O)Nc1ccc(-c2nc3ccccc3s2)cc1[N+](=O)[O-]`: the IC50 with MCF7 and in the assay with MDA-MB-468 was greater than 1 µM in each case.
Regarding `CC(=O)Nc1ccc(-c2nc3ccccc3[nH]2)cc1`, the IC50 in the assay with MCF7 and with MDA-MB-468 was greater than 10 µM in each case.
With `Nc1ccc(-c2nc3ccccc3[nH]2)cc1`, the values for the IC50 in the assay on MCF7 and with MDA-MB-468 were greater than 10 µM and greater than 1 µM, respectively.
On to `O=C(Nc1ccc(-c2nc3ccccc3s2)cc1)c1ccccc1`, for which the IC50 in the assay with MCF7 and in the assay on MDA-MB-468 was greater than 1 µM throughout.
`O=C(Nc1ccc(-c2nc3ccccc3s2)cc1)C(F)(F)F`: the IC50 with MCF7 is greater than 0.01 µM; in the assay on MDA-MB-468, greater than 0.1 µM.
For `C/C(S)=N/c1ccc(-c2nc3ccccc3s2)cc1` the same measures were greater than 0.1 µM and greater than 0.1 µM.
Consider `CC(=O)N(C(C)=O)c1ccc(-c2nc3ccccc3s2)cc1Cl`, for which the IC50 is greater than 10 µM in the assay with MCF7 and greater than 1 µM with MDA-MB-468.
For `O=C(Nc1ccc(-c2nc3ccccc3s2)cc1)C(Cl)Cl`, the IC50 with MCF7 and in the assay on MDA-MB-468 was greater than 0.1 µM throughout.
For the molecule `CC(=O)Nc1ccc(-c2nc3ccccc3o2)cc1`, the IC50 with MCF7 and with MDA-MB-468 was greater than 10 µM throughout. Moreover, the “Mean log GI50” value in the assay with NCI [1] is on record as -4.27 M.
Consider `CC(=O)Nc1ccc(-c2nc3ccccc3s2)cc1Cl`, for which the IC50 in the assay with MCF7 was greater than 0.01 µM; with MDA-MB-468, greater than 0.1 µM. In addition, the “Mean log GI50” value in the assay with NCI [1] is listed as -4.54 M.

For the origin of these results see ChEMBL document CHEMBL1132564, “Antitumor benzothiazoles. 7. Synthesis of 2-(4-acylaminophenyl)benzothiazoles and investigations into the role of acetylation in the antitumor activities of the parent amines” (J Med Chem, 1999).
